Experimental data taken from paper PMC7217742 (Addiction biology, 2019).

Columns and labels:
[1] = biological target: DAT (Rattus norvegicus, UniProt P23977); assay: Inhibition of [3H]dopamine uptake in rat brain synaptosomes; format: biochemical
[2] = biological target: NET (Rattus norvegicus, UniProt Q63380); assay: Inhibition of [3H]norepinephrine uptake in rat brain synaptosomes; format: biochemical
[3] = system: extracellular dopamine in the nucleus accumbens; assay: In vivo microdialysis, dopamine; parameters: species or system rat; conditions: for dose producing a significant increase in extracellular dopamine: i.v., nucleus accumbens microdialysis, vs saline
Outline: (§1)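 Male Sprague-Dawley rats (300–400 g) were anesthetized with ketamine/xylazine (75/5 mg/kg i.p.) and fitted with a jugular catheter and a guide cannula aimed at the nucleus accumbens. After three stable baseline samples, they received two i.v. doses 60 min apart, the second threefold higher (0.1 then 0.3, or 1.0 then 3.0 mg/kg); controls received saline (1 ml/kg). Dialysate was collected every 20 min for 120 min. Probe placement was verified histologically. Data were expressed as % baseline and analysed by two-way ANOVA with Bonferroni tests.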

[4] = system: male Sprague-Dawley rats; assay: Locomotor activity; format: in vivo, rat; conditions: i.v., lowest dose with increase, during microdialysis
Outline: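 Ambulation and stereotypy were counted by photobeam breaks in the same rats during nucleus accumbens microdialysis. The rats received two sequential i.v. injections 60 min apart, the second threefold higher (0.1/0.3 or 1.0/3.0 mg/kg), or saline (1 ml/kg), and were monitored through the 120-min post-injection period.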

[5] = system: male Sprague-Dawley rats; assay: Intravenous self-administration; format: in vivo, rat; conditions: for acquisition of self-administration (rats showing clear evidence): FR1, 10 days, 2-h sessions; for i.v. dose supporting peak responding: dose-effect testing after training on the same enantiomer, discussion; for dose of peak (highest) responding in dose-effect testing: i.v., after acquisition, results section; for active nose-poke responding over 10 days of extinction: saline substituted for drug
Outline: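 Rats on a reverse light cycle were catheterized in the jugular vein under ketamine/xylazine (80/9.6 mg/kg i.p.) and recovered for at least 7 days. Active nose-pokes (side counterbalanced) were reinforced on FR1 with an i.v. infusion, each followed by a 20-s timeout, in 2-h sessions. Acquisition ran at least 10 days at 0.03 or 0.3 mg/kg/inj. Three further doses were then given in non-systematic order, 3 days each, averaging days 2–3. Saline substitution for 10 days followed. Analysis used a linear mixed-effects model.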

[6] = system: male Sprague-Dawley rats; assay: Telemetric assessment of blood pressure; format: in vivo, rat; conditions: s.c.; for ED50 blood pressure: mean over 3-h session, halfway point 109.5 mm Hg, 95% CI given in text
[7] = system: male Sprague-Dawley rats; assay: Telemetric assessment of body temperature; format: in vivo, rat; conditions: s.c., telemetry, data not shown
Outline: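 In telemetry-implanted rats adapted to the chambers and to s.c. injection, body temperature was sampled for 10 s each minute for 3 h and averaged across the session. Doses were 0.3–3.0 mg/kg or 3.0–30 mg/kg s.c., in non-systematic order, at most twice weekly. One-way ANOVA with Dunnett's test compared each dose with control.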

[8] = system: extracellular 5-HT in the nucleus accumbens; assay: In vivo microdialysis, 5-HT; parameters: species or system rat; conditions: i.v.
Outline: as §1

[9] = system: DAT; conditions: range given for DAT and NET together; cited from earlier work
[10] = system: NET; conditions: range given for DAT and NET together; cited from earlier work
[11] = system: mice trained to discriminate cocaine from saline; conditions: cited from earlier work
[12] = system: rats; conditions: progressive ratio schedule, rats trained with racemic MDPV; cited from earlier work
[13] = uptake inhibition, rat brain synaptosomes

DAT (Rattus norvegicus, UniProt P23977), sequence (P23977 whole entry): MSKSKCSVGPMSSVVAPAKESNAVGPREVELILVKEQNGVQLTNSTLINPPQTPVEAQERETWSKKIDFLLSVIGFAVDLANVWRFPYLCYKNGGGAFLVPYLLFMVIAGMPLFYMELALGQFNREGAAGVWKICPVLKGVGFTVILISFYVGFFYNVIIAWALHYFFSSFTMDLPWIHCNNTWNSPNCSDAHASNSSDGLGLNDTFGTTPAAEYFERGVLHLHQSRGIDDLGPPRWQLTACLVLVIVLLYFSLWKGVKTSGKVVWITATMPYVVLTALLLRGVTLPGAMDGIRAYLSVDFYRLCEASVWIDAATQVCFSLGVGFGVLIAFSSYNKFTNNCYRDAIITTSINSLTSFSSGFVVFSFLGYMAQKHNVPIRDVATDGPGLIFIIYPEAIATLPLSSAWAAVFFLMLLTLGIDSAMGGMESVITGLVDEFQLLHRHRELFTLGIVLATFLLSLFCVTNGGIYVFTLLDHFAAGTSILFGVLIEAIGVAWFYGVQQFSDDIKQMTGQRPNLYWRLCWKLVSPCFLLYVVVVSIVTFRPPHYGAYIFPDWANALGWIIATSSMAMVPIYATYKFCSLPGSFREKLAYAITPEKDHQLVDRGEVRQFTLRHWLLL
NET (Rattus norvegicus, UniProt Q63380), sequence (Q63380 1-617): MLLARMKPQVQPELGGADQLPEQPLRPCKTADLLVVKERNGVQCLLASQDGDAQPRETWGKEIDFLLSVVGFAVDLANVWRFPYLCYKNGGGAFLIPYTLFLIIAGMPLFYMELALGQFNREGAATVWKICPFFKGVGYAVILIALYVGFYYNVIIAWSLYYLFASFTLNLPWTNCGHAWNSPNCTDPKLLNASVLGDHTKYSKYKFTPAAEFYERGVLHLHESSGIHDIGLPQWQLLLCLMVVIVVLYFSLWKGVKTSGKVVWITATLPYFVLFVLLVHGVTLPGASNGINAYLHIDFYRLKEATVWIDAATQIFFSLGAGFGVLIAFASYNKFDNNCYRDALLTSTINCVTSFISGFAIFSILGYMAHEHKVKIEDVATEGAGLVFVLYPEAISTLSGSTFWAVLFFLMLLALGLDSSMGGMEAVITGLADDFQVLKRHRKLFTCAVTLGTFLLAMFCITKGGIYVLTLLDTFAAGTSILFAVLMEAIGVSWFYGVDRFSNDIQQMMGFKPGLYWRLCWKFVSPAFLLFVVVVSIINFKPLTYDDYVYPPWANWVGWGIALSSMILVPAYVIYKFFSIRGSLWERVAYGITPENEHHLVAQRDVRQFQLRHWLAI

## CCC[C@H](C(=O)c1ccccc1)N1CCCC1 [R-α-PVP]
[1]; [13]
  times less potent than S-α-PVP at DAT: 40 times
[2]
  times less potent than S-α-PVP at NET: 20 times
[3]; 3 mg/kg i.v., nucleus accumbens
  size of dopamine increase relative to 0.3 mg/kg S-α-PVP: less than half
[3]
  dose producing a significant increase in extracellular dopamine: 3 mg/kg
[4]
  dose increasing overall activity and stereotypy: 3 mg/kg
[5]; 0.03 mg/kg/injection i.v.
  acquisition of self-administration (rats showing clear evidence): did not show evidence of acquisition
[5]; 0.3 mg/kg/injection i.v.
  acquisition of self-administration (rats showing clear evidence): Six of the 8
[5]; abstract
  times less potent than S-α-PVP (self-administration dose-effect determinations): at least 30 times
[5]
  i.v. dose supporting peak responding: 0.3 mg/kg/inj
  dose of peak (highest) responding in dose-effect testing: 0.3 mg/kg/injection
  active nose-poke responding over 10 days of extinction: did not decrease significantly over days of extinction
[5]; rightward shift of inverted U-shaped function
  fold less potent than racemic α-PVP (self-administration dose-effect function): around 30 fold
[6]; blood pressure and heart rate, R- vs S-α-PVP
  fold difference in potency between enantiomers from calculated ED50 values: 20 – 40 fold
[6]; from significant doses
  times less potent than racemic α-PVP on blood pressure: approximately 10 times
[6]
  ED50 blood pressure: 5.85 mg/kg
[7]
  dose with significant increase in body temperature: 10 mg/kg

## CCC[C@@H](C(=O)c1ccccc1)N1CCCC1 [S-α-PVP]
[1]; discussion
  times more potent than cocaine in blocking uptake at DAT: about 30 times
[1]; [13]
  times more potent than the racemate at DAT: about 2 times
[2]
  times more potent than the racemate at NET: about 2 times
[3]
  dose producing a significant increase in extracellular dopamine: 0.1 mg/kg
[4]
  dose increasing overall activity and stereotypy: 0.1 mg/kg
[5]; 0.03 mg/kg/injection i.v.
  acquisition of self-administration (rats showing clear evidence): All 10
[5]
  i.v. dose supporting peak responding: ≤ 0.003 mg/kg/inj
  dose of peak (highest) responding in dose-effect testing: 0.003 mg/kg/injection
  active nose-poke responding over 10 days of extinction: decreased over the 10 days of extinction
[6]
  times more potent than racemic on blood pressure (ED50): approximately 2 times
  ED50 blood pressure: 0.29 mg/kg
[7]
  dose with significant increase in body temperature: 0.3 mg/kg

## CCCC(C(=O)c1ccccc1)N1CCCC1 (stereo not drawn) [R,S-α-PVP, α-pyrrolidinovalerophenone]
[8]
  change in extracellular levels of 5-HT: no changes
[4]
  dose increasing overall activity and stereotypy: 0.3 mg/kg

## CCC[C@@H](C(=O)c1ccc2c(c1)OCO2)N1CCCC1 [S-MDPV]
[9]
  times more potent than R-MDPV in blocking uptake at DAT: 50–100 times
[10]
  times more potent than R-MDPV in blocking uptake at NET: 50–100 times
[11]
  times more potent than the R-isomer in substituting for cocaine: about 100 times
[12]
  times more potent than the R-isomer in self-administration: about 50 times
